# Published values collected from several papers.
# Protocols differ between the studies behind these lines.
# Target: Mitogen-activated protein kinase kinase kinase 9 (MAP3K9, Homo sapiens, UniProt P80192)
SMILES,assay,setting,endpoint,result
N#Cc1ccc(NC(=O)Nc2ccccc2)cc1,"cell-free assay, competition with immobilised ligand",25 µM,remaining binding,100%
CCCCC(=O)Nc1ccc(-c2ccc3ncn(CCC)c(=O)c3c2)cn1,"binding, competition with immobilised ligand",0.5 µM,remaining binding,83%
COc1ccc2oc(-c3ccc4nc(N)oc4c3)c/c(=N\c3ccccc3NC(=O)CCN)c2c1,binding,1 µM,remaining binding,83%
CN1CCN(C(=O)c2ccc(NC(=O)Nc3ccc(N(C)c4ccnc(Nc5ccc(CS(C)(=O)=O)cc5)n4)cc3)cc2)CC1,binding,1 µM,remaining binding,86%
C#Cc1cnc(Nc2ccnc(CO)c2)nc1Nc1ccccc1S(C)(=O)=NC#N (stereo not drawn),cell-free assay,1 µM,remaining signal,26%
CO[C@@H]1[C@H](N(C)C(=O)c2ccccc2)C[C@H]2O[C@]1(C)n1c3ccccc3c3c4c(c5c6ccccc6n2c5c31)C(=O)NC4,"enzyme activity, inhibitor",1 µM,inhibition,90%
Cc1ccc(NC(=O)c2ccnc(C(F)(F)F)c2)cc1-c1cc(OCCO)nc(N2CCOCC2)c1,binding,1 µM,remaining binding,100%
C#Cc1cc(-c2cc(Nc3nc(N[C@@H](C)c4ccc(F)cn4)ncc3Cl)n[nH]2)ccc1C=O,"enzyme activity, inhibitor",0.2 µM,inhibition,59.8%
C=CC(=O)N1CCC[C@@H](n2nc(-c3ccc(Oc4ccccc4)cc3)c3c(N)ncnc32)C1,"enzyme activity, inhibitor",1 µM,inhibition,4%
